Assay outcomes deposited in PubChem by Sanford-Burnham Center for Chemical Genomics.
TRAIL sens C8 = viability loss with TRAIL in NB7+C8 cells, primary screen, TRAIL sensitizer project, cell-based, ATPlite luminescence; 360,000 tested, 1% active; inhibition (viability loss, TRAIL sensitization), % at 10 µM;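 active = compounds causing at least 50% loss of cell viability in the single-dose screen, relative to plate controls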
PPC-1+TRAIL kill = compounds killing PPC-1 cancer cells with TRAIL present, primary screen, TRAIL potentiator project, ATPLite luminescence, uHTS. PPC-1 cells + TRAIL, ATPLite viability luminescence. cell killing (% activity), % at 4 µM or 5 µM. 220,000 tested, 0.41% active. AID 1443, 2008;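 active = cell killing above 50% in the first pass at 4 µM, then a duplicate retest at 5 µM averaging 50% or more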;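 also: plate controls were cells with TRAIL plus DMSO for no effect and medium-only wells lacking cells for full effect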
FLuc act counter = FLuc activators, initial screening, artefact control for FLuc-dependent activation tests, biochemical, ATPlite luminescence | Luciferin 4-monooxygenase (Photinus pyralis), P08659 | 200,000 tested, under 10 active | activation factor at 10 µM | ATPlite luciferase biochemical, 10 min; 0 = ATP-free wells, 1 = DMSO control;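 active = luciferase activation factor, scaled between plate controls, of at least 2 with compound at 10 µM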
Target sequence (P08659 whole entry, looked up): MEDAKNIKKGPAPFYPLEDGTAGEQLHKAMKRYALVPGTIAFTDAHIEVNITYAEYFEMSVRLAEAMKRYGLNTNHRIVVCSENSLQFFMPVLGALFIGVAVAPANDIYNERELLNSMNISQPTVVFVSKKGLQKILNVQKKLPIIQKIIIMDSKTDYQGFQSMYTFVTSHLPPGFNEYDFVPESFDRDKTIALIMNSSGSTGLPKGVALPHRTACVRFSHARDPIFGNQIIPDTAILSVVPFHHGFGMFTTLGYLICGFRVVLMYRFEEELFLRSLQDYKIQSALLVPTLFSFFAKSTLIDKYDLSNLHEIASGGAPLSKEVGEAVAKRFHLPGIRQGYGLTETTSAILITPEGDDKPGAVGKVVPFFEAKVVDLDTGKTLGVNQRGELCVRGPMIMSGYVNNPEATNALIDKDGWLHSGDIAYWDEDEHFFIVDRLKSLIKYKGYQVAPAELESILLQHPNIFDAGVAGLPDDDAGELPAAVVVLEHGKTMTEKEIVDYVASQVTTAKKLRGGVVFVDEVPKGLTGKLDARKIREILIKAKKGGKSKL
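System: luciferase plus luciferin reagent, cell-free; medium: PBS as buffer for the ATP substrate; dosing: test compounds dosed from 2 mM stocks in 100% DMSO; timing: 10 min post-reagent at room temperature; measured by: luminescence measurement of luciferase light output; evaluation: luciferase activation, seen as luminescence increase over controls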
FLuc inh counter = firefly luciferase enzyme inhibitors, primary screen, artefact control for luciferase-based inhibitor screens, biochemical, luminescence, ATPLite | Luciferin 4-monooxygenase (Photinus pyralis), P08659 | AID 1006, 2008 | 10 min | 200,000 tested, 1.5% active | inhibition, % at 10 µM;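 active = inhibition above about 50% when tested at 10 µM, limit read from the data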
* = called active by the depositor; . = not tested or not shown. A selection: hits, their analogues and other compounds. The true share with any hit is near 1.6%.

SMILES	TRAIL sens C8	PPC-1+TRAIL kill	FLuc act counter	FLuc inh counter
Cc1ccc2cc(NC(=O)CC(CC(=O)O)c3ccccc3)ccc2n1 (configuration not stated)	-17	.	.	.
Cc1cc(/C=c2/sc3nc4ccccc4n3c2=O)c(C)n1-c1ccccn1	80*	5	0.1	90*
CCNC(=O)C1CCCN(C(=O)c2ccccc2)CC1 (configuration not stated)	-29	.	.	.
CC(C)(C)Nc1c(C2CCNCC2)nc2c(OCc3ccccc3)cccn12	1	.	.	.
COc1ccc(N=C(C)C2=C(O)c3ccccc3C2=O)cc1	70*	63*	0.2	81*
Cc1nc(SCC(=O)Nc2nccs2)c(C#N)c(C)c1C	80*	.	.	.
Cn1c(-c2ccc(Br)o2)nc2ccccc21	52*	10	0.2	83*
O=S(=O)(c1ccc(Br)cc1Cl)N1CCN(CCO)CC1	0	-9	1.1	-7
Cc1ccc(Cl)cc1N1CCN(C(=O)c2noc(C(C)C)c2[N+](=O)[O-])CC1	95*	.	.	.
Cc1ccc2sc(N(CCCN(C)C)C(=O)CCS(=O)(=O)c3ccccc3)nc2c1C	51*	.	.	.
CC(=O)c1ccccc1OCC(O)CN1CCN(CCN2C(=O)c3cccc4cccc(c34)C2=O)CC1 (configuration not stated)	60*	27	1	-3
Cn1c(O)c(N=NC(=O)c2ccccc2O)c2ccccc21	42	34	0.2	82*
COc1ccc(NC(=O)Nc2nc3ccccc3s2)cc1	9	-8	.	.
CCCC(=O)Nc1nc2ccc(NC(=O)c3ccccc3F)cc2s1	-10	-2	1	-4
Cc1oc(-c2cccc(Cl)c2)nc1CN1CCC(C(=O)NCCCN2CCCC2=O)CC1	4	-6	1.1	-12
COc1cc2nc(N3CCN(C(=O)OCc4ccccc4)[C@H](C(=O)NC(C)(C)C)C3)nc(N)c2cc1OC	4	.	.	.
CC1(C(=O)Nc2cccc(OC(F)(F)F)c2)Cc2c(-c3ccc(C(N)=O)cc3)ccnc2O1 (configuration not stated)	11	.	.	.
O=C(Nc1ccccc1NC(=O)c1csnn1)c1csnn1	-1	-14	1	4
CCOc1ccc2nc(NC(=O)c3ccoc3C)sc2c1	46	30	0.4	58*
O=C(O)c1ccc(N2C(=O)CC(SC(=Nc3ccccc3)Nc3ccccc3)C2=O)cc1 (configuration not stated)	-2	27	1	-2
CCOc1ccc2nc(NC(=O)Nc3ccccc3)sc2c1	16	-5	0.9	13
CC1CCc2c(sc(NC(=O)c3ccccc3C(=O)O)c2C#N)C1 (configuration not stated)	-2	18	0.2	77*
Cc1ccc(Nc2nnc(SCC(=O)NCCN3C(=O)CSC3=O)s2)cc1C	53*	48	0.2	82*
CN1CCN(C(=O)c2cc(=O)c3cc(Cl)cc(Cl)c3o2)CC1	19	.	.	.
O=C(c1ccncc1)N(Cc1cc2ccccc2[nH]c1=O)C1CCCCC1	76*	12	1	-4
SMILES	TRAIL sens C8	PPC-1+TRAIL kill	FLuc act counter	FLuc inh counter
CSc1ccc(CN2CCC(C)(Oc3ccccc3F)C2)cc1 (configuration not stated)	-6	.	.	.
CCOC(=O)Nc1ccc(S(=O)(=O)N2CCOCC2)cc1	-14	13	1	0
CC(C)(C)OC(=O)NCc1ccc(CNC(=O)c2[nH]cnc2C(=O)Nc2ccccc2F)cc1	56*	.	.	.
COc1cc(C)c(CN2CCN(CC(=O)Nc3ccccc3C(=O)NC3CC3)CC2)cc1OC	4	.	.	.
COc1ccccc1-c1cc(C(=O)NC2CCN(C)CC2)c2ccc(Cl)c(C)c2n1	70*	.	.	.
COCc1cc(CN2CCCC2)c(O)c2ncccc12	-3	-2	1	-2
CC(C)Cc1cc(C(=O)Nc2ccc(Br)cc2)no1	6	14	.	.
O=C(/C=C/c1ccc2c(c1)OCCCO2)c1ccccc1O	39	16	0.2	77*
O=C(Cn1ccc(NC(=O)OCc2ccccc2)nc1=O)NCCCn1ccnc1	1	.	.	.
O=c1c2c(nc3cc(-c4ccc(Cl)cc4)[nH]n13)CCS2	51*	41	0.4	60*
Cc1occc1C(=O)N=Nc1c(O)n(C)c2ccccc12	35	41	0.4	60*
O=C1C(=C2CCc3ccccc32)Cc2ccccc21	51*	.	.	.
COC(=O)c1ccc(NC(=O)CSc2nn3c(=O)c(C)nnc3s2)cc1	-13	.	.	.
Cc1c(P(=S)(c2ccccc2)c2ccccc2)[n+]2ccccc2n1C/C=C/c1ccccc1	78*	.	.	.
CC(C)CC(=O)/C(=C/c1ccc(N(C)C)cc1)n1cncn1	-17	.	.	.
CC(C)(C)OC(=O)NCc1ccc(NC(=O)c2nc[nH]c2C(=O)Nc2cc(Br)ccc2F)cc1	12	.	.	.
Fc1cccc(F)c1/C=C/c1ccc2ccccc2n1	58*	-5	0.2	82*
CCCCC1CCC(C(=O)N(CC(C)C)c2c(N)n(CCCC)c(=O)[nH]c2=O)CC1 (configuration not stated)	23	.	.	.
COc1ccc(CNC(=O)c2sc(=O)n(Cc3ccccc3OC)c2C)cc1	-7	.	.	.
CCOc1ccc(-c2nc(-c3ccccc3C)no2)cc1	.	39	0.5	54*
COc1cc(SC)ccc1C(=O)Nc1ncc(Cl)cc1Cl	21	40	0.7	27
CC(C)[C@H](NC(=O)c1ccccc1F)C(=O)OCCN1C(=O)c2ccccc2C1=O	4	.	.	.
Cc1ccc(-c2noc(-c3ccccc3F)n2)cc1	26	7	0.4	57*
CCOC(=O)N1N=C(c2ccc(C)cc2)CC1(O)C(F)(F)F (configuration not stated)	18	28	0.5	54*
CN(C)CCCNc1c2c(nc3ccccc13)CCC2	-6	.	.	.
SMILES	TRAIL sens C8	PPC-1+TRAIL kill	FLuc act counter	FLuc inh counter
CCOc1ccc(CSc2nc(C)cc(COC)c2C#N)cc1OCC	-4	.	.	.
COc1cccc(C=C2Cc3ccccc3C2=O)c1	-2	.	.	.
COc1cccc(/C=C2\SC(=O)N(CC(=O)NC3C=CS(=O)(=O)C3)C2=O)c1 (configuration not stated)	12	.	.	.
N#CCCN(C(=O)COC(=O)CNC(=O)c1cccs1)c1ccc(F)cc1	4	.	.	.
Cc1ccnc(NC(=O)c2ccc(Br)s2)c1	55*	.	.	.
O=C(Nc1ccccc1SC(=O)c1ccccc1)c1ccccc1	-4	.	.	.
CC(=O)c1c(C)[nH]c(C(=O)CN2CCN(S(=O)(=O)c3ccccc3F)CC2)c1C	5	.	.	.
COc1ccc(/C=N/c2c(-c3ccc(OC)cc3)nc3n2CCS3)cc1	18	-7	0.4	59*
O=C(NC(=S)Nc1ccc(Br)cn1)c1cncc(Br)c1	16	1	0.6	42
O=C(O/N=C1\CCCc2ccccc21)c1ccc(F)cc1	-2	9	0.1	87*
Cc1cccc(-c2cc3c(N=O)c4ccccc4c-3n[nH]2)c1	49	41	0.4	63*
O=C(N=Nc1c(O)n(Cc2ccccc2)c2ccccc12)c1ccc(O)cc1	39	15	0.5	51*
CCOc1ccc(C(=O)n2cc(C(=O)OC)c3ccccc32)cc1	16	.	.	.
Cc1nc2c(-c3ccc(F)cc3)cnn2c(N)c1-c1ccccc1	83*	.	.	.
O=C(NOC(=O)c1c(F)cccc1Cl)c1ccc(Cl)c(Cl)c1	2	.	.	.
